This passage reports Activity and IC50 results from ChEMBL document CHEMBL4699407, “Isoquinoline thiosemicarbazone displays potent anticancer activity with in vivo efficacy against aggressive leukemias” (RSC Med Chem, 2020).

The IC50 is the midpoint of a concentration-inhibition curve.

Structures are written as SMILES. Active and inactive are the calls of the source. The rule behind the calls is not given here.

Assay [1] has as its system MIA PaCa-2. Nature of the assay: Cytotoxicity against human MIA PaCa2 cells assessed as reduction in cell viability at 25 nM in presence of Fe2+ incubated for 72 hrs by cell titer-glo luminescent cell viability assay. Type of assay: functional, cell-based. In short, it runs like this: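 MIAPACA2 cells were exposed to compound for 72 h with 20 μM Fe(II) or Zn(II) supplement. Proliferation was read by CellTiter-Glo ATP luminescence.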
Background: In ATP-based viability assays light output follows the ATP content of the culture.

Assay [2] has as its system SW1990. Put plainly: Cytotoxicity against human SW1990 cells assessed as reduction in cell viability in presence of Cu2+ incubated for 72 hrs by cell titer-glo luminescent cell viability assay. Conditions: SW1990, 72 h. Type of assay: functional, cell-based. In short, it runs like this:
(§1)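 Cells were grown in DMEM or RPMI with 10% FBS, without antibiotics, at 37 °C, 20% O2, 5% CO2. Adherent lines were seeded at 500 cells/well. Serially diluted compound was given with 20 μM Cu(II) (CuCl2) for 72 h; leukemia models received pre-formed 1:1 copper complex. ATP was read by CellTiter-Glo luminescence. IC50 is relative to DMSO-treated cells.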

Assay [3] deals with ASPC1. Nature of the assay: Cytotoxicity against human ASPC1 cells assessed as reduction in cell viability in presence of Cu2+ incubated for 72 hrs by cell titer-glo luminescent cell viability assay. Type of assay: functional, cell-based. Conditions: ASPC1, 72 h. In outline: as §1
Assay [4] in a line: Cytotoxicity against human PaTu 8902 cells assessed as reduction in cell viability in presence of Cu2+ incubated for 72 hrs by cell titer-glo luminescent cell viability assay. The class given is functional, cell-based. Conditions: PaTu 8902, 72 h. In short, it runs like this:
as §1

Assay [5] relates to BXPC-3. Nature of the assay: Cytotoxicity against human BXPC-3 cells assessed as reduction in cell viability in presence of Cu2+ incubated for 72 hrs by cell titer-glo luminescent cell viability assay. Type of assay: functional, cell-based. Conditions: BXPC-3, 72 h. In outline: as §1
For assay [6], the system named is NCI-H1963. Put plainly: Cytotoxicity against human NCI-H1963 cells assessed as reduction in cell viability in presence of Cu2+ incubated for 72 hrs by cell titer-glo luminescent cell viability assay. To be noted: NCI-H1963, 72 h. Type of assay: functional, cell-based. In short, it runs like this:
as §1

In assay [7] the test system is MOLT-4. Put plainly: Cytotoxicity against human MOLT-4 cells assessed as reduction in cell viability in presence of Cu2+ incubated for 72 hrs by cell titer-glo luminescent cell viability assay. The class given is functional, cell-based. To be noted: MOLT-4, 72 h. In short, it runs like this: as §1
The subject of assay [8] is MIA PaCa-2. Put plainly: Induction of apoptosis in human MIA PaCa-2 cells assessed as reduction in viable cells at 25 nM in presence of Cu2+ incubated for 72 hrs by annexin V and propidium iodide staining based flow cytometry analysis relative to control. The class given is functional. In outline: (§2)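 Cells given 25 nM compound with or without 20 μM Cu(II) and/or the ATR inhibitor VE-822 at 250 nM for 72 h. Stained with annexin V-FITC and propidium iodide, then analysed on a five-laser flow cytometer to score viable, early apoptotic, late apoptotic and necrotic fractions against vehicle.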

Assay [9] deals with MIA PaCa-2. Nature of the assay: Induction of apoptosis in human MIA PaCa-2 cells assessed as increase in early apoptotic cells at 25 nM in presence of Cu2+ incubated for 72 hrs by annexin V and propidium iodide staining based flow cytometry analysis relative to control. The class given is functional. In outline: as §2
For orientation: In flow cytometry, cells or beads pass a laser one at a time.

Assay [10] relates to MIA PaCa-2. Nature of the assay: Induction of apoptosis in human MIA PaCa-2 cells assessed as increase in late apoptotic cells at 25 nM in presence of Cu2+ incubated for 72 hrs by annexin V and propidium iodide staining based flow cytometry analysis relative to control. The class given is functional. In short, it runs like this:
as §2

The test system of assay [11] is MIA PaCa-2. Put plainly: Induction of apoptosis in human MIA PaCa-2 cells assessed as increase in early apoptotic cells at 25 nM in presence of Cu2+ and ATRi incubated for 72 hrs by annexin V and propidium iodide staining based flow cytometry analysis relative to control. The class given is functional. In outline:
as §2

The subject of assay [12] is MIA PaCa-2. Nature of the assay: Induction of apoptosis in human MIA PaCa-2 cells assessed as increase in early apoptotic cells at 25 nM incubated for 72 hrs by annexin V and propidium iodide staining based flow cytometry analysis relative to control. The class given is functional. In outline: as §2
In assay [13] the test system is MIA PaCa-2. Nature of the assay: Induction of apoptosis in human MIA PaCa-2 cells assessed as increase in early apoptotic cells at 25 nM in presence of ATRi incubated for 72 hrs by annexin V and propidium iodide staining based flow cytometry analysis relative to control. Type of assay: functional. In outline:
as §2

Assay [14] concerns MIA PaCa-2. Put plainly: Induction of apoptosis in human MIA PaCa-2 cells assessed as increase in late apoptotic cells at 25 nM in presence of ATRi incubated for 72 hrs by annexin V and propidium iodide staining based flow cytometry analysis relative to control. The class given is functional. In outline: as §2
Assay [15] concerns MIA PaCa-2. Nature of the assay: Induction of apoptosis in human MIA PaCa-2 cells assessed as increase in necrotic cells at 25 nM in presence of ATRi incubated for 72 hrs by annexin V and propidium iodide staining based flow cytometry analysis relative to control. Type of assay: functional. In short, it runs like this:
as §2

For assay [16], the system named is MIA PaCa-2. Put plainly: Induction of DNA damage in human MIA PaCa-2 cells assessed as decrease in dATP level at 25 nM in presence of Cu2+ incubated for 48 hrs by LC-MS/MS analysis. The class given is functional, cell-based. In short, it runs like this: (§3)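 Cells in DMEM or RPMI with 10% FBS, 37 °C, 5% CO2. Treated with 25 nM compound plus 20 μM Cu(II) for 48 h. Nucleotide pools quantified by LC-MS/MS with multiple reaction monitoring. Cells were in glucose-free DMEM with 10% dialyzed FBS and 11 mM [U-13C6]glucose for 48 h, and glucose-labeled pools were compared. Mean ± SD, n = 3, two-way ANOVA with Bonferroni correction.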

Assay [17] deals with MIA PaCa-2. Nature of the assay: Induction of DNA damage in human MIA PaCa-2 cells assessed as decrease in dCTP level at 25 nM in presence of Cu2+ incubated for 48 hrs by LC-MS/MS analysis. The class given is functional, cell-based. In short, it runs like this:
as §3

Assay [18] has as its system MIA PaCa-2. Nature of the assay: Induction of DNA damage in human MIA PaCa-2 cells assessed as decrease in TTP level at 25 nM in presence of Cu2+ incubated for 48 hrs by LC-MS/MS analysis. Type of assay: functional, cell-based. In outline:
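MIAPACA2 cells were given 25 nM compound plus 20 μM Cu(II) for 48 h in glucose-free DMEM with 10% dialyzed FBS and 11 mM [U-13C6]glucose. Nucleotide pools were quantified by LC-MS/MS with multiple reaction monitoring. Mean ± SD, n = 3, two-way ANOVA with Bonferroni correction.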

Assay [19] deals with MIA PaCa-2. Put plainly: Induction of mitochondrial ROS generation in human MIA PaCa-2 cells at 25 nM in presence of Cu2+ incubated for 24 hrs by MitoSox red dye based flow cytometry analysis. Type of assay: functional. Conditions: Mitochondria. In short, it runs like this: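 Exposure was 25 nM compound plus 20 μM Cu(II) for 24 h. Cells washed, stained with MitoSOX for 30 min at 37 °C, washed with PBS and analysed by flow cytometry. Mean ± SD, n = 2, Student t-test.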

In assay [20] the test system is 143B. Put plainly: Cytotoxicity against human 143-BTK cells assessed as reduction in cell viability at 25 to 100 nM incubated for 48 hrs by trypan blue assay. To be noted: dose nM 25-100, time 48.0 hrs. Type of assay: functional, cell-based. In outline: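 143 BTK parental (WT) and ρ0 cells were exposed to the indicated compound concentrations plus 20 μM Cu(II) for 48 h. Viable cells were counted by trypan blue staining on a Vi-Cell counter. Mean ± SD, n = 2, Student t-test.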

Assay [21] has as its system MIA PaCa-2. Put plainly: Cytotoxicity against human MIA PaCa2 cells assessed as reduction in cell viability at 25 nM in presence of Cu2+ and 2-DG incubated for 48 hrs by trypan blue assay. The class given is functional, cell-based. In outline:
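MIAPACA2 cells were given 25 nM compound plus 20 μM Cu(II), with or without 2-deoxyglucose (2 mM), for 48 h. Viability was read by trypan blue staining on a Vi-Cell counter. Mean ± SD, n = 2, Student t-test.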

Turning to `CN(C)C(=S)NN=Cc1nccc2cc(F)ccc12`, the result in [1], in [19], in assay [20] and in assay [21] was Active. The IC50 in [2], in [3], in [4], in [5], in assay [6] and in [7] was 1 nM each time. Further, the Activity in [8] came to 77.5%; in assay [9], 13.9%; in [10], 3.68%; in assay [11] it was 24.8%; in [12], 1.85%; in assay [13] it was 9.11%. Also, the Activity came out at 18.8% in assay [14] and 7.34% in assay [15]. Also, the outcome in assay [16], in assay [17] and in assay [18] was inactive.
